Source: ChEMBL document CHEMBL1799922, “Synthesis and antimycobacterial activity of prodrugs of indeno[2,1-c]quinoline derivatives” (Eur J Med Chem, 2011)
In brackets after ≈: the same amount, converted by molar mass.

What was measured:
[1] = Half life in human blood serum by LC-MS analysis; type: ADME, cell-free, Plasma
Procedure, shortened: (§1)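 Enzymatic hydrolysis: 1 mg prodrug dissolved in 1 mL ethanol, then 200 µL preheated human blood serum diluted to 80% with 0.16 M phosphate buffer (pH 7.4) was added. Samples were kept at 37 °C (24 h) and centrifuged 10 min at 10,000 rpm. Remaining prodrug in the supernatant was monitored by TLC and LC-MS. t1/2 is the time to 50% hydrolysis.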

[2] = Octanol-water partition coefficient, log P of the compound at pH 7.4 at room temperature by UV spectrophotometric analysis; type: physicochemical
Procedure, shortened: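 Shake-flask method at room temperature: 1-octanol and phosphate buffer (pH 7.4) were pre-saturated by shaking for 24 h. Compound at 10^-4 M in equal volumes of both phases was shaken vigorously for 1 h, left to stand 15 min, then centrifuged 10 min at 10,000 rpm. UV absorbance of each phase was read at 280 nm against blanks, and P was taken as the octanol/water absorbance ratio.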

[3] = Cytotoxicity against human U937 cells assessed as cell viability at 20 ug/ml after 72 hrs by MTT assay; type: cell-based, U-937; conditions: read-out: Activity
Procedure, shortened: (§2)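 U937 human monocytic cells plated at 1 × 10^5 cells/mL and allowed to adhere for 1 h at 37 °C in 5% CO2. Non-adherent cells were washed off with RPMI 1640. Adherent cells were exposed to compound in triplicate, with medium alone as the live control and 3% Tween 20 as the dead control. MTT (5 mg/mL in PBS) was then added for 3 h at 37 °C. Formazan was dissolved in 0.4 M HCl/isopropanol and absorbance read at 600 nm. Results are expressed as % cell viability.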

[4] = Stability of the compound in 10% aqueous ammonia buffer at pH 8 assessed as hydrolysis to 2-bromo-6-(1H-imidazol-1-yl)-7H-indeno[2,1-c]quinolin-7-one oxime at 1 mg at 37 degC by LC-MS analysis; type: physicochemical; parameters: scale not given: the % may be the effect or the level left
Procedure, shortened: (§3)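 Chemical hydrolysis: 1 mg prodrug dissolved in 1 mL of 10% aqueous ammonia in methanol (pH 8) and held in a thermostatted water bath at 37 °C, up to 24 h. Conversion to the parent oxime was followed by TLC and LC-MS. t1/2 is the time to 50% hydrolysis.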

[5] = system: Mycobacterium tuberculosis; assay: Antimicrobial activity against Mycobacterium tuberculosis H37Rv ATCC 27294 after 16 to 24 hrs by microplate alamar blue assay; type: functional
Procedure, shortened: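 M. tuberculosis H37Rv inoculum 2×10^5 cfu/mL (100 µL) added to twofold dilutions in Middlebrook 7H12 medium; final test range 128 µM to 0.5 µM from 12.8 mM DMSO stocks. Incubated 37 °C; day 7 Tween 80 plus Alamar Blue added, further 16-24 h at 37 °C. Fluorescence ex 530/em 590 nm; MIC = lowest concentration giving >90% fluorescence reduction versus replicate bacteria-only controls. Rifampin, isoniazid controls.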

[6] = Cytotoxicity against human U937 cells assessed as cell viability at 5 ug/ml after 72 hrs by MTT assay; type: cell-based, U-937; conditions: read-out: Activity; procedure, shortened: as §2
[7] = Cytotoxicity against human U937 cells assessed as cell viability at 1.25 ug/ml after 72 hrs by MTT assay; type: cell-based, U-937; conditions: read-out: Activity; procedure, shortened: as §2
[8] = system: Serum; assay: Stability of the compound in 80% human blood serum assessed as hydrolysis to 2-bromo-6-(1H-imidazol-1-yl)-7H-indeno[2,1-c]quinolin-7-one oxime at 1 mg after 24 hrs at 37 degC by LC-MS analysis; type: ADME, cell-free; parameters: scale not given: the % may be the effect or the level left; procedure, shortened: as §1
[9] = Cytotoxicity against human U937 cells assessed as cell viability at 10 ug/ml after 72 hrs by MTT assay; type: cell-based, U-937; conditions: read-out: Activity; procedure, shortened: as §2
[10] = Half life in 10% aqueous ammonia buffer at pH 8 assessed as hydrolysis to 2-bromo-6-(1H-imidazol-1-yl)-7H-indeno[2,1-c]quinolin-7-one oxime at 37 degC by LC-MS analysis; type: physicochemical; procedure, shortened: as §3
[11] = Selectivity index, ratio CC50 for human U937 cells to MIC for Mycobacterium tuberculosis H37Rv ATCC 27294; type: functional, U-937

| Compound | half-life [1] [h] | logD [2] | viability at 72 h, 20 ug/ml [3] [%] | Activity [4] [%] | MIC [5] [µg/mL] | viability at 72 h, 5 ug/ml [6] [%] | viability at 72 h, 1.25 ug/ml [7] [%] | Activity [8] [%] | viability at 72 h, 10 ug/ml [9] [%] | half-life [10] [h] | Selectivity Index [11] |
| --- | --- | --- | --- | --- | --- | --- | --- | --- | --- | --- | --- |
| CCCCCCCCC(=O)O/N=C1\c2ccccc2-c2c1c(-n1ccnc1)nc1ccc(Br)cc21 | 72 | 1.9 | 72 | 95 | 0.39 (≈ 0.734 µM) | 85 | 87 | 95 | 77 | 24 | >102 |
| CCC(=O)O/N=C1\c2ccccc2-c2c1c(-n1ccnc1)nc1ccc(Br)cc21 | 84 | 1.2 | 67 | 95 | 0.29 (≈ 0.648 µM) | 86 | 84 | 90 | 75 | 48 | >137 |
| CC(C)(C)OC(=O)NCC(=O)O/N=C1\c2ccccc2-c2c1c(N1CCN(c3ccccn3)CC1)nc1ccc(Br)cc21 | 24 | 0.7 | 49 | 95 | 1.55 (≈ 2.41 µM) | 82 | 87 | 95 | 63 | 3.6 | 22 |
